# Source: ChEMBL document CHEMBL3808334, “Synthesis and in vitro evaluation of novel triazine analogues as anticancer agents and their interaction studies with bovine serum albumin” (Eur J Med Chem, 2016)
# What was measured:
# Assay type in all cases: functional
# [1] = Growth inhibition of human HOP62 cells incubated for 48 hrs by sulforhodamine B assay; conditions: HOP-62, 48 h
# Method in brief: (§1)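 Cells seeded at 5,000–40,000/well according to doubling time and preincubated 24 h at 37 °C, 5% CO2. Time-zero plates were TCA-fixed. DMSO concentrate was diluted in medium with 50 µg/ml gentamicin to give five concentrations (10-fold or ½ log steps), then exposed 48 h. Cells were TCA-fixed, stained with 0.4% SRB and read at 515 nm. Percent growth was taken against time-zero and control; GI50, TGI and LC50 derived.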
# [2] = Growth inhibition of human SW620 cells assessed as cell growth at 10^-7 M incubated for 48 hrs by sulforhodamine B assay; conditions: SW-620, 48 h, read-out: Activity
# [3] = tested on: SK-MEL-28; assay: Growth inhibition of human SK-MEL-28 cells assessed as cell growth at 10^-6 M incubated for 48 hrs by sulforhodamine B assay; conditions: SK-MEL-28, 48 h, read-out: Activity
# [4] = tested on: A549; assay: Growth inhibition of human A549/ATCC cells incubated for 48 hrs by sulforhodamine B assay; conditions: A549, 48 h
# Method in brief: (§2)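 Five-dose assay: five concentrations from 10-fold or ½-log serial dilutions. Cells are plated at 5,000–40,000 per well according to doubling time, grown 24 h, then exposed 48 h at 37 °C, 5% CO₂. Fixed with cold 50% TCA (final addition) for 60 min at 4 °C and stained with 0.4% SRB in 1% acetic acid. Bound dye is solubilized in 10 mM Tris base and read at 515 nm. GI₅₀ is where [(Ti−Tz)/(C−Tz)]×100 = 50, with a time-zero plate as Tz.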
# [5] = Growth inhibition of human OVCAR8 cells assessed as cell growth at 10^-8 M incubated for 48 hrs by sulforhodamine B assay; conditions: OVCAR-8, 48 h, read-out: Activity
# [6] = tested on: EKVX; assay: Growth inhibition of human EKVX cells assessed as cell growth at 10^-5 M incubated for 48 hrs by sulforhodamine B assay; conditions: read-out: Activity; method in brief: as §1
# [7] = Growth inhibition of human breast cancer cells incubated for 48 hrs by sulforhodamine B assay; conditions: Cancer cell lines; for CC50: read-out: LC50 (the source's name)
# [8] = Growth inhibition of human OVCAR5 cells assessed as cell growth at 10^-8 M incubated for 48 hrs by sulforhodamine B assay; conditions: OVCAR-5, 48 h, read-out: Activity
# [9] = tested on: NCI-H522; assay: Growth inhibition of human NCI-H522 cells assessed as cell growth at 10^-5 M incubated for 48 hrs by sulforhodamine B assay; conditions: NCI-H522, 48 h, read-out: Activity
# [10] = Growth inhibition of human RPMI8226 cells assessed as cell growth at 10^-8 M incubated for 48 hrs by sulforhodamine B assay; conditions: RPMI-8226, 48 h, read-out: Activity
# [11] = tested on: MDA-MB-468; assay: Growth inhibition of human MDA-MB-468 cells assessed as cell growth at 10^-5 M incubated for 48 hrs by sulforhodamine B assay; conditions: MDA-MB-468, 48 h, read-out: Activity
# [12] = tested on: 786-0; assay: Growth inhibition of human 786-0 cells incubated for 48 hrs by sulforhodamine B assay; conditions: 786-0, 48 h; method in brief: as §2
# [13] = tested on: ACHN; assay: Growth inhibition of human ACHN cells assessed as cell growth at 10^-7 M incubated for 48 hrs by sulforhodamine B assay; conditions: read-out: Activity; method in brief: as §2
# [14] = tested on: A498; assay: Growth inhibition of human A498 cells assessed as cell growth at 10 uM incubated for 48 hrs by sulforhodamine B assay; conditions: A498, 48 h, read-out: Activity
# Method in brief: (§3)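 One-dose screen at 10 µM final. Cells are plated at 5,000–40,000 per well according to doubling time and preincubated 24 h at 37 °C, 5% CO₂. Compound (DMSO stock diluted in medium with 50 µg/ml gentamicin) is then added for 48 h. Growth percent is read by sulforhodamine B staining, absorbance at 515 nm.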
# [15] = tested on: MCF7; assay: Growth inhibition of human MCF7 cells assessed as cell growth at 10^-4 M incubated for 48 hrs by sulforhodamine B assay; conditions: MCF7, 48 h, read-out: Activity
# [16] = tested on: MDA-MB-231; assay: Growth inhibition of human MDA-MB-231 cells assessed as cell growth at 10 uM incubated for 48 hrs by sulforhodamine B assay; conditions: MDA-MB-231, 48 h, read-out: Activity
# [17] = tested on: KM12; assay: Growth inhibition of human KM12 cells assessed as cell growth at 10^-7 M incubated for 48 hrs by sulforhodamine B assay; conditions: KM12, 48 h, read-out: Activity
# [18] = Growth inhibition of human SF295 cells incubated for 48 hrs by sulforhodamine B assay; conditions: SF-295, 48 h
# Method in brief: (§4)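 Cells were plated at 5,000–40,000 per well according to doubling time and preincubated 24 h at 37 °C in 5% CO2; time-zero plates were then TCA-fixed. Five concentrations (10-fold or ½-log dilutions, DMSO stock) were incubated 48 h. Cells were TCA-fixed, stained with 0.4% SRB and read at 515 nm. GI50 was taken where [(Ti−Tz)/(C−Tz)]×100 = 50.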
# [19] = Growth inhibition of human UACC62 cells assessed as cell growth at 10^-8 M incubated for 48 hrs by sulforhodamine B assay; conditions: UACC-62, 48 h, read-out: Activity
# [20] = Growth inhibition of human LOXIMVI cells assessed as cell growth at 10^-6 M incubated for 48 hrs by sulforhodamine B assay; conditions: LOX IMVI, read-out: Activity
# [21] = Growth inhibition of human HCC2998 cells assessed as cell growth at 10^-8 M incubated for 48 hrs by sulforhodamine B assay; conditions: HCC 2998, 48 h, read-out: Activity; method in brief: as §1
# [22] = tested on: MDA-MB-435; assay: Growth inhibition of human MDA-MB-435 cells incubated for 48 hrs by sulforhodamine B assay; conditions: MDA-MB-435, 48 h; method in brief: as §4
# [23] = tested on: ACHN; assay: Growth inhibition of human ACHN cells assessed as cell growth at 10 uM incubated for 48 hrs by sulforhodamine B assay; conditions: read-out: Activity; method in brief: as §3
# [24] = Growth inhibition of human HOP62 cells assessed as cell growth at 10^-4 M incubated for 48 hrs by sulforhodamine B assay; conditions: HOP-62, 48 h, read-out: Activity
# [25] = read-out: LC50 (the source's name)
# [26] = read-out: pLC50 (the source's name) (converted)
structure (smiles),measurement,setting,value
c1ccc(-c2nc(Nc3ccc(-c4nc5ccccc5[nH]4)cc3)nc(N3CCOCC3)n2)cc1,GI50,[1]; read-out: GI50,1730 nM
same,LC50,[1]; read-out: LC50,7160 nM
same,TGI,[1]; read-out: TGI,3520 nM
same,GI50,[1]; read-out: pGI50 (converted),1740 nM
same,LC50,[1]; read-out: pLC50 (converted),7080 nM
same,TGI,[1]; read-out: pTGI (converted),3550 nM
same,growth at 0.1 µM,[2],92%
same,growth at 1 µM,[3],82%
same,GI50,[4]; read-out: GI50,1950 nM
same,CC50,[4]; [25],8250 nM
same,TGI,[4]; read-out: TGI,4010 nM
same,GI50,[4]; read-out: pGI50 (converted),1950 nM
same,CC50,[4]; [26],8320 nM
same,TGI,[4]; read-out: pTGI (converted),3980 nM
same,growth at 0.01 µM,[5],101%
same,growth at 10 µM,[6],-70%
same,GI50,[7],1630 nM
same,TGI,[7],4080 nM
same,CC50,[7],8740 nM
same,growth at 0.01 µM,[8],90%
same,growth at 10 µM,[9],-75%
same,growth at 0.01 µM,[10],100%
same,growth at 10 µM,[11],-57%
same,GI50,[12]; read-out: GI50,257 nM
same,CC50,[12]; [25],4060 nM
same,TGI,[12]; read-out: TGI,1250 nM
same,GI50,[12]; read-out: pGI50 (converted),257 nM
same,CC50,[12]; [26],4070 nM
same,TGI,[12]; read-out: pTGI (converted),1260 nM
same,growth at 0.1 µM,[13],92%
same,growth at 10 µM,[14],-83.4%
same,growth at 100 µM,[15],-52%
same,growth at 10 µM,[16],-63.3%
same,growth at 0.1 µM,[17],97%
same,GI50,[18]; read-out: GI50,1250 nM
same,CC50,[18]; [25],6470 nM
same,TGI,[18]; read-out: TGI,2840 nM
same,GI50,[18]; read-out: pGI50 (converted),1260 nM
same,CC50,[18]; [26],6460 nM
same,TGI,[18]; read-out: pTGI (converted),2820 nM
same,growth at 0.01 µM,[19],94%
same,growth at 1 µM,[20],29%
same,growth at 0.01 µM,[21],100%
same,GI50,[22]; read-out: GI50,1760 nM
same,CC50,[22]; [25],6110 nM
same,TGI,[22]; read-out: TGI,3280 nM
same,GI50,[22]; read-out: pGI50 (converted),1780 nM
same,CC50,[22]; [26],6170 nM
same,TGI,[22]; read-out: pTGI (converted),3310 nM
same,growth at 10 µM,[23],-58.9%
same,growth at 100 µM,[24],-62%
Clc1ccc(-c2nc(Nc3ccc(-c4nc5ccccc5[nH]4)cc3)nc(N3CCOCC3)n2)cc1,GI50,[1]; read-out: GI50,1400 nM
same,TGI,[1]; read-out: TGI,3040 nM
same,GI50,[1]; read-out: pGI50 (converted),1410 nM
same,TGI,[1]; read-out: pTGI (converted),3020 nM
same,growth at 0.1 µM,[2],95%
same,growth at 1 µM,[3],84%
same,GI50,[4]; read-out: GI50,666 nM
same,CC50,[4]; [25],5540 nM
same,TGI,[4]; read-out: TGI,2130 nM
same,GI50,[4]; read-out: pGI50 (converted),661 nM
same,CC50,[4]; [26],5500 nM
same,TGI,[4]; read-out: pTGI (converted),2140 nM
same,growth at 0.01 µM,[5],104%
same,growth at 10 µM,[6],-80%
same,GI50,[7],620 nM
same,TGI,[7],1860 nM
same,CC50,[7],> 100000 nM
same,growth at 0.01 µM,[8],97%
same,growth at 10 µM,[9],-76%
same,growth at 0.01 µM,[10],100%
same,growth at 10 µM,[11],-71%
same,GI50,[12]; read-out: GI50,177 nM
same,TGI,[12]; read-out: TGI,348 nM
same,GI50,[12]; read-out: pGI50 (converted),178 nM
same,TGI,[12]; read-out: pTGI (converted),347 nM
same,growth at 0.1 µM,[13],99%
same,growth at 10 µM,[14],-81.5%
same,growth at 100 µM,[15],-17%
same,growth at 10 µM,[16],-76.7%
same,growth at 0.1 µM,[17],97%
same,GI50,[18]; read-out: GI50,1470 nM
same,TGI,[18]; read-out: TGI,2990 nM
same,GI50,[18]; read-out: pGI50 (converted),1480 nM
same,TGI,[18]; read-out: pTGI (converted),3020 nM
same,growth at 0.01 µM,[19],94%
same,growth at 1 µM,[20],-64%
same,growth at 0.01 µM,[21],94%
same,GI50,[22]; read-out: GI50,596 nM
same,TGI,[22]; read-out: TGI,1860 nM
same,GI50,[22]; read-out: pGI50 (converted),603 nM
same,TGI,[22]; read-out: pTGI (converted),1860 nM
same,growth at 10 µM,[23],-90.6%
same,growth at 100 µM,[24],-26%
